Experiment [1] has as its system Quadruplex DNA. Nature of the experiment: Stabilization of c-Kit1 G4 quadruplex DNA assessed as change in melting temperature at 10 mol.equiv by circular dichroism melting assay. The class given is nucleic-acid assay. Put shortly: (§1)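 CD melting from 20 to 100 °C at 1 °C/min, monitored at 264 nm (c-Kit1, c-Kit2, c-Myc, Tel23-p), 287 nm (Tel23-h) or 280 nm (hairpin). Ligand was at 10 mol equiv with folded DNA (15 μM G4, 30 μM hairpin). ΔTm is Tm with ligand minus Tm without, from curve fits, averaged over triplicates.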

The test system of experiment [2] is Quadruplex DNA. Kind of experiment: Stabilization of c-Myc G4 quadruplex DNA assessed as change in melting temperature at 10 mol.equiv by circular dichroism melting assay. The class given is nucleic-acid assay. The method, boiled down: as §1
The subject of experiment [3] is Quadruplex DNA. Kind of experiment: Effect on parallel Tel23 G4 quadruplex DNA architecture at 10 mol.equiv by circular dichroism spectral analysis. It is filed as nucleic-acid assay. Put shortly: (§2)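 CD spectra of 15 μM G4s or 30 μM hairpin in 20 mM K phosphate pH 7.0 with 5 mM KCl, after annealing. Recorded at 20 °C over 230–360 nm, three scans averaged, buffer baseline subtracted. Ligand was added at 10 mol equiv to the folded DNA from a 10 mM DMSO stock.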
Background: CD spectra are sensitive to the conformation of chiral molecules.

Experiment [4] relates to Quadruplex DNA. Kind of experiment: Effect on c-Myc G4 quadruplex DNA architecture at 10 mol.equiv by circular dichroism spectral analysis. The class given is nucleic-acid assay. Put shortly:
as §2

Experiment [5] can be described thus: Stabilization of hairpin-duplex DNA assessed as change in melting temperature at 10 mol.equiv by circular dichroism melting assay. Put shortly: as §1
In experiment [6] the test system is Quadruplex DNA. Nature of the experiment: Stabilization of c-Kit2 G4 quadruplex DNA assessed as change in melting temperature at 10 mol.equiv by circular dichroism melting assay. It is filed as nucleic-acid assay. Put shortly: as §1
In experiment [7] the test system is Quadruplex DNA. Kind of experiment: Stabilization of parallel Tel23 G4 quadruplex DNA assessed as change in melting temperature at 10 mol.equiv by circular dichroism melting assay. It is filed as nucleic-acid assay. The method, boiled down:
as §1

The subject of experiment [8] is Quadruplex DNA. Kind of experiment: Effect on c-Kit1 G4 quadruplex DNA architecture at 10 mol.equiv by circular dichroism spectral analysis. The class given is nucleic-acid assay. The method, boiled down:
as §2

For experiment [9], the system named is Quadruplex DNA. Nature of the experiment: Effect on human Tel23 G4 quadruplex DNA architecture at 10 mol.equiv by circular dichroism spectral analysis. It is filed as nucleic-acid assay. Put shortly: as §2
Experiment [10] is described as follows: Effect on hairpin-duplex DNA architecture at 10 mol.equiv by circular dichroism spectral analysis. Put shortly:
as §2

Experiment [11] relates to Quadruplex DNA. Kind of experiment: Effect on c-Kit2 G4 quadruplex DNA architecture at 10 mol.equiv by circular dichroism spectral analysis. It is filed as nucleic-acid assay. Put shortly:
as §2

Experiment [12] relates to Quadruplex DNA. Nature of the experiment: Stabilization of human Tel23 G4 quadruplex DNA assessed as change in melting temperature at 10 mol.equiv by circular dichroism melting assay. It is filed as nucleic-acid assay. The method, boiled down:
as §1

Experiment [13] concerns Quadruplex DNA. Kind of experiment: Stabilization of G4 quadruplex DNA in human U2OS cells assessed as colocalization of TRF2/[…] foci at 10 uM incubated for 24 hrs by immunofluorescence microscopy (reference value: 18.4 +/- 2.81%). The class given is cell-based.
The test system of experiment [14] is Quadruplex DNA. Kind of experiment: Stabilization of G4 quadruplex DNA in human U2OS cells assessed as TRF2 foci per cell at 10 uM incubated for 24 hrs by immunofluorescence microscopy (reference value: 15.8 +/- 2.6%). It is filed as cell-based.
Experiment [15] concerns Quadruplex DNA. Kind of experiment: Stabilization of G4 quadruplex DNA in human U2OS cells assessed as increase in number of G4 foci at 10 uM incubated for 24 hrs by immunofluorescence microscopy. It is filed as cell-based.

Structures are written as SMILES. Active and inactive are the calls of the source. No cut-off for these calls is given here. A value given as a limit tells only on which side of the number the result lay.

As a reminder, the ΔTm is the shift of the melting midpoint relative to a reference. Take `N=C(N)N/N=C/c1cn(Cc2ccccc2)c2ccccc12`: the result in the experiment with Quadruplex DNA [1], with Quadruplex DNA [2], in the experiment on Quadruplex DNA [6], with Quadruplex DNA [7] and in the experiment with Quadruplex DNA [12] was Active. In addition, the outcome (in the experiment with Quadruplex DNA [3]; in the experiment with Quadruplex DNA [4]; in the experiment with Quadruplex DNA [8]; in the experiment on Quadruplex DNA [9]; in [10]; with Quadruplex DNA [11]) was inactive. Further, in experiment [5], the ΔTm is more than 2 °C.
`N=C(N)N/N=C/c1cn(C/C=C/c2ccccc2)c2ccccc12`: the result (in the experiment with Quadruplex DNA [1]; in the experiment on Quadruplex DNA [2]; in experiment [5]; with Quadruplex DNA [6]; with Quadruplex DNA [7]; in the experiment on Quadruplex DNA [12]) was Active. Also, the outcome (in the experiment with Quadruplex DNA [3]; with Quadruplex DNA [4]; with Quadruplex DNA [8]; in the experiment with Quadruplex DNA [9]; in experiment [10]; with Quadruplex DNA [11]) was inactive.
`N=C(N)N/N=C/c1cccc(/C=C2/C(=O)Nc3ccc(Cl)cc32)c1`: the outcome with Quadruplex DNA [1], in the experiment with Quadruplex DNA [2], in the experiment on Quadruplex DNA [6], in the experiment with Quadruplex DNA [7] and in the experiment with Quadruplex DNA [12] was Active. For the same compound, the result (in the experiment on Quadruplex DNA [3]; with Quadruplex DNA [4]; in the experiment on Quadruplex DNA [8]; with Quadruplex DNA [9]; in [10]; in the experiment with Quadruplex DNA [11]) was inactive. For the same compound, the ΔTm in experiment [5] is more than 2 °C.
Consider `COc1cc2c(/C=N/NC(=N)N)c(Cl)n(C)c2cc1C`, for which the outcome with Quadruplex DNA [1], with Quadruplex DNA [2], in the experiment with Quadruplex DNA [6], with Quadruplex DNA [7] and in the experiment on Quadruplex DNA [12] was Active. Also, the result (with Quadruplex DNA [3]; in the experiment with Quadruplex DNA [4]; in the experiment with Quadruplex DNA [8]; in the experiment with Quadruplex DNA [9]; in experiment [10]; with Quadruplex DNA [11]) was inactive. In experiment [5], the ΔTm was more than 2 °C.
For `CN(C)c1ccc(Nc2c3ccc(NC(=O)CCN4CCCC4)cc3nc3cc(NC(=O)CCN4CCCC4)ccc23)cc1`, the Activity in the experiment on Quadruplex DNA [13] was 15.2%; in the experiment on Quadruplex DNA [14], 19.1%. The outcome in the experiment on Quadruplex DNA [15] was Active.
Take `O=C1Nc2c(ccc3ccccc23)/C1=C\c1cccc(/C=N/NC2=NCCN2)c1`: the result in the experiment with Quadruplex DNA [1], in the experiment with Quadruplex DNA [2], in the experiment on Quadruplex DNA [6], with Quadruplex DNA [7] and with Quadruplex DNA [12] was Active. Besides, the result (in the experiment on Quadruplex DNA [3]; with Quadruplex DNA [4]; with Quadruplex DNA [8]; in the experiment on Quadruplex DNA [9]; in experiment [10]; with Quadruplex DNA [11]) was inactive. Moreover, the ΔTm in experiment [5] is more than 2 °C.
Turning to `COc1cc2c(/C=N/NC(=N)N)c(Cl)[nH]c2cc1C`, the outcome in the experiment with Quadruplex DNA [1], in the experiment with Quadruplex DNA [2], in the experiment on Quadruplex DNA [6], in the experiment with Quadruplex DNA [7] and with Quadruplex DNA [12] was Active. The result (with Quadruplex DNA [3]; with Quadruplex DNA [4]; in the experiment on Quadruplex DNA [8]; in the experiment on Quadruplex DNA [9]; in experiment [10]; with Quadruplex DNA [11]) was inactive. Also, the ΔTm in [5] was more than 2 °C.
On to `O=C1Nc2ccc(Cl)cc2/C1=C\c1cccc(/C=N/NC2=NCCN2)c1`, for which the result in the experiment with Quadruplex DNA [1], with Quadruplex DNA [2], with Quadruplex DNA [6], in the experiment with Quadruplex DNA [7] and in the experiment on Quadruplex DNA [12] was Active. Besides, the result (in the experiment with Quadruplex DNA [3]; in the experiment with Quadruplex DNA [4]; in the experiment with Quadruplex DNA [8]; with Quadruplex DNA [9]; in experiment [10]; with Quadruplex DNA [11]) was inactive. For the same compound, in [5], the ΔTm is more than 2 °C.
Turning to `N=C(N)N/N=C/c1c(Cl)n(C/C=C/c2ccccc2)c2ccccc12`, the result (in the experiment on Quadruplex DNA [1]; in the experiment with Quadruplex DNA [2]; in experiment [5]; with Quadruplex DNA [6]; with Quadruplex DNA [7]; with Quadruplex DNA [12]) was Active. In addition, the outcome (with Quadruplex DNA [3]; in the experiment on Quadruplex DNA [4]; in the experiment with Quadruplex DNA [8]; with Quadruplex DNA [9]; in experiment [10]; in the experiment with Quadruplex DNA [11]) was inactive.
As to `Cc1cc2c(cc1O)/C(=C\c1cccc(/C=N/NC(=N)N)c1)C(=O)N2`, the result in the experiment with Quadruplex DNA [1], in the experiment with Quadruplex DNA [2], with Quadruplex DNA [6], in the experiment on Quadruplex DNA [7] and in the experiment on Quadruplex DNA [12] was Active. The outcome (in the experiment with Quadruplex DNA [3]; with Quadruplex DNA [4]; with Quadruplex DNA [8]; in the experiment with Quadruplex DNA [9]; in experiment [10]; in the experiment on Quadruplex DNA [11]) was inactive. The shift in melting temperature (ΔTm) in [5] is more than 2 °C.
On to `COc1cc2c(/C=N/NC(=N)N)c[nH]c2cc1C`, for which the result in the experiment on Quadruplex DNA [1], in the experiment on Quadruplex DNA [2], with Quadruplex DNA [6], in the experiment with Quadruplex DNA [7] and in the experiment with Quadruplex DNA [12] was Active. The result (with Quadruplex DNA [3]; in the experiment with Quadruplex DNA [4]; with Quadruplex DNA [8]; in the experiment on Quadruplex DNA [9]; in [10]; in the experiment on Quadruplex DNA [11]) was inactive. In addition, the ΔTm in [5] was more than 2 °C.
For `Nc1ccn2c(/C=N/NC3=NCCN3)c(-c3ccccc3)nc2n1`, the outcome in the experiment on Quadruplex DNA [1], in the experiment on Quadruplex DNA [2], with Quadruplex DNA [6], with Quadruplex DNA [7] and with Quadruplex DNA [12] was Active. Moreover, the outcome (in the experiment with Quadruplex DNA [3]; in the experiment on Quadruplex DNA [4]; in the experiment on Quadruplex DNA [8]; with Quadruplex DNA [9]; in [10]; in the experiment with Quadruplex DNA [11]) was inactive. Further, the ΔTm in experiment [5] was more than 2 °C.
For the compound `N=C(N)N/N=C/c1cccc(/C=C2/C(=O)Nc3c2ccc2ccccc32)c1`, the result in the experiment with Quadruplex DNA [1], in the experiment with Quadruplex DNA [2], with Quadruplex DNA [6], in the experiment with Quadruplex DNA [7] and with Quadruplex DNA [12] was Active. For the same compound, the outcome (in the experiment on Quadruplex DNA [3]; in the experiment with Quadruplex DNA [4]; in the experiment with Quadruplex DNA [8]; in the experiment with Quadruplex DNA [9]; in [10]; with Quadruplex DNA [11]) was inactive. Further, in [5], the ΔTm is more than 2 °C.
On to `Cc1cc2c(cc1O)/C(=C\c1cccc(/C=N/NC3=NCCN3)c1)C(=O)N2`, for which the outcome (with Quadruplex DNA [1]; in the experiment on Quadruplex DNA [2]; in [5]; in the experiment with Quadruplex DNA [6]; in the experiment on Quadruplex DNA [7]; with Quadruplex DNA [12]) was Active. Further, the result (in the experiment on Quadruplex DNA [3]; in the experiment on Quadruplex DNA [4]; in the experiment with Quadruplex DNA [8]; with Quadruplex DNA [9]; in experiment [10]; in the experiment with Quadruplex DNA [11]) was inactive.

The values are drawn from ChEMBL document CHEMBL4402581, “Monohydrazone Based G-Quadruplex Selective Ligands Induce DNA Damage and Genome Instability in Human Cancer Cells” (J Med Chem, 2020).
